Data taken from publication PMC3435882 (Molecular imaging and biology : MIB : the official …, 2009).
Bridge positions count the residues as written; N and C are the ends. Square brackets hold non-standard residues; d marks the D form. Peptide text beside a SMILES is read from it. Cy5.5 = cyanine dye Cy5.5, conjugated as the NHS ester; βAla = NCCC(=O)O

Experiments:
MMP-2 [1] = molecular target: T1, MMP-2 (Homo sapiens, UniProt P08253); assay: In vitro β-casein degradation assay; type: biochemical; details: 0, 10, 50, 200 μM; SDS-PAGE
T1 sequence (P08253 110-660): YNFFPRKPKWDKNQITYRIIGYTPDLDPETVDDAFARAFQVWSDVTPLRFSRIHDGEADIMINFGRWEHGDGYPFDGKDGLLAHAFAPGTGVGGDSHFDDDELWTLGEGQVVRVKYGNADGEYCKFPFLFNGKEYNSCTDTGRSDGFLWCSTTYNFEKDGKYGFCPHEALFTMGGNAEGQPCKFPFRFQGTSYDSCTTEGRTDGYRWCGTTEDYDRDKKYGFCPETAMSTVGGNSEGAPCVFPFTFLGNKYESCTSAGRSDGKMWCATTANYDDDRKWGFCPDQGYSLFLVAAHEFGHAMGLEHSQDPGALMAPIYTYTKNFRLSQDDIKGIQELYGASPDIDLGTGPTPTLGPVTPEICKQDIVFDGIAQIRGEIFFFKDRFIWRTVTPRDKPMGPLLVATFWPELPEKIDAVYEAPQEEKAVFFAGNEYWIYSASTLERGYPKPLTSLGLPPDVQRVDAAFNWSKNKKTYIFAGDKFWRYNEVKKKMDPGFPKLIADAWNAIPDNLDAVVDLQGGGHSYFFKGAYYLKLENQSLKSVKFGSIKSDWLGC

U87 cells [2] = assay: Fluorescence microscopy, probe uptake in U87 cells; type: cell-based, human; details: for uptake/binding in U87 cells: 10 μM, 37°C, 5 min
How it was run: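 U87 cells grown in DMEM/F-12 with 10% FBS were seeded on cover slips overnight. For blocking, cells were pretreated with doxycycline (5, 25, 100 μM) or unlabelled peptide, then given 10 μM Cy5.5-labelled test compound; uptake samples received the probe alone (10 μM, 37°C, 5 min). After two PBS washes, cells were fixed and stained with 1 μM Sytox Green in 95% ethanol (15 min). Fluorescence microscopy was at ×60.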

PC-3 tumors = type: in vivo, mice; details: for tumor uptake in intratibial PC-3 tumors: 48 hr after intravenous injection, 15 nmol/mouse
PC-3 cells = assay: Fluorescence microscopy, probe uptake in PC-3 cells; type: cell-based, human; details: 10 μM, 37°C, 5 min
How it was run: (§1)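 Cells were kept in DMEM/F-12 with 10% FBS at 37°C, 5% CO₂, seeded on cover slips and incubated overnight. Cy5.5-labelled test compound (10 μM) was added for 5 min at 37°C. Cells were washed twice with PBS, then fixed and nuclear-stained with 1 μM Sytox Green in 95% ethanol for 15 min. Fluorescence microscopy was at ×60.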

A549 cells = assay: Fluorescence microscopy, probe uptake in A549 cells; type: cell-based, human; details: 10 μM, 37°C, 5 min
How it was run: as §1

U87 cells [3] = assay: Confocal microscopy of U87 cells; type: cell-based, human; details: 5 min
How it was run: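 U87 cells (1 × 10⁵) on cover slips in 24-well plates were exposed to 10 μM Cy5.5-labelled test compound or free Cy5.5. They were held 5 min at 4°C or 37°C in the dark, then washed twice with PBS. Nuclei were stained with 1 μM Sytox Green. After two more PBS washes, slides were mounted for confocal imaging at emission 693 nm (Cy5.5) and 488 nm (Sytox Green).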

U87 brain tumors = assay: In vivo and ex vivo NIRF imaging of intracranial U87 tumors; design: species or system mice; details: 24 hr after intravenous administration, 15 nmol/mouse
MMP-2 [4] = molecular target: T1, MMP-2; assay: In vitro MMP-2 inhibition assay; type: biochemical; details: MMP-2 Inhibition IC50, APMA-activated MMP-2, 1 hr preincubation at 37°C
How it was run: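 Commercial MMP-2 was activated with APMA. Test compound was preincubated with activated enzyme (40 ng/200 μl) for 1 hr at 37°C, then biotinylated gelatinase substrate was added for 1 hr. The mixture was moved to a biotin-binding plate (30 min, 37°C) and washed. Streptavidin-enzyme conjugate and chromogenic substrate followed, and OD at 450 nm gave relative gelatinase activity.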

[5] = Stability study in serum-containing culture medium; type: in vitro ADME; details: DMEM/F-12 with 10% fetal bovine serum, 25°C, over 3 hr, HPLC
How it was run: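 Peptides were incubated at 25°C in DMEM/F-12 containing 10% FBS. Aliquots taken at intervals were analysed by reverse-phase C-18 HPLC using an acetonitrile/water gradient with 0.1% TFA and UV detection at 230 nm. Intact-peptide peak area was expressed as a percentage of the 0-min area.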

[6] = tested on: gelatinase activity in U87 cell lysates; assay: Gelatin zymography; type: biochemical, human; details: U87 cell lysate, doxycycline 100 μM in incubation buffer
How it was run: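 U87 cells were lysed in 1% Triton X-100, 50 mM Tris-HCl pH 7.6, 200 mM NaCl, 10 mM CaCl₂, then spun 10 min at 9700 × g. Supernatant was diluted 1:4 in SDS sample buffer, loaded at equal protein and run on 10% gels containing 1 mg/ml gelatin. Gels were washed 4 hr in Triton/CaCl₂ buffer and developed overnight at 37°C (pH 7.6), with doxycycline added, then Coomassie-stained.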

## Cy5.5-c(CTTHWGFTLC)NH2 ({Cy5.5}-CTTHWGFTLC-NH2; disulfide 1-10) [Cy5.5-C1]
MMP-2 [1]
  inhibition of β-casein degradation by MMP-2: inhibited the degradation of β-casein in a dose-dependent manner
U87 cells [2]
  uptake/binding in U87 cells: to a less degree
PC-3 tumors
  tumor uptake in intratibial PC-3 tumors: tumor targeting could not be detected

## Cy5.5-c(KAHWGFTLD)NH2 ({Cy5.5}-KAHWGFTLD-NH2; lactam 1-9) [Cy5.5-C6]
MMP-2 [1]
  inhibition of β-casein degradation by MMP-2: inhibited the degradation of β-casein in a dose-dependent manner
U87 cells [2]
  uptake/binding in U87 cells: rapidly taken up
PC-3 cells
  uptake in PC-3 cells: taken up
A549 cells
  binding to A549 cells (minimal MMP-2 activity): did not bind
U87 cells [3]; 4°C
  cell uptake at 4°C: substantially reduced
U87 cells [3]
  cell uptake and distribution at 37°C: distributed to cell cytosol and nuclei
PC-3 tumors
  tumor uptake in intratibial PC-3 tumors: clearly visualized
U87 brain tumors
  localization to orthotopic U87 gliomas: readily visible

## Cy5.5-c(KHGLTWFAD)NH2 ({Cy5.5}-KHGLTWFAD-NH2; also: cyclic, ring type and sites not given here) [Cy5.5-C7]
PC-3 tumors
  tumor uptake in intratibial PC-3 tumors: not taken up by the tumors

## Cy5.5 [reference compound]
U87 cells [2]
  uptake/binding in U87 cells: did not bind to the cells
U87 cells [3]
  cell uptake and distribution at 37°C: minimal uptake

## CC(C)C[C@@H]1NC(=O)[C@H]([C@@H](C)O)NC(=O)[C@H](Cc2ccccc2)NC(=O)CNC(=O)[C@H](Cc2c[nH]c3ccccc23)NC(=O)[C@H](Cc2c[nH]cn2)NC(=O)[C@H]([C@@H](C)O)NC(=O)[C@H]([C@@H](C)O)NC(=O)[C@@H](N)CSSC[C@@H](C(N)=O)NC1=O [C1, c(CTTHWGFTLC)NH2, reference compound] (H-CTTHWGFTLC-NH2; disulfide 1-10)
MMP-2 [4]
  IC50: 30.3 µM
[5]
  stability of intact peptide: completely degraded

## C[C@H]1c2cccc(O)c2C(=O)C2=C(O)[C@]3(O)C(=O)C(C(N)=O)=C(O)[C@@H](N(C)C)[C@@H]3[C@@H](O)[C@@H]21 [doxycycline, reference compound]
U87 cells [2]; doxycycline 25 and 100 μM followed by Cy5.5-C6 10 μM
  blocking of Cy5.5-C6 binding to U87 cells: partially blocked
PC-3 tumors; co-injection with doxycycline (data not shown)
  blocking of in vivo uptake of Cy5.5-C6 in PC-3 tumors: could not be blocked
[6]
  blocking of gelatinase activity in zymography: could be blocked

## CC(C)C[C@@H]1NC(=O)[C@H]([C@@H](C)O)NC(=O)[C@H](Cc2ccccc2)NC(=O)CNC(=O)[C@H](Cc2c[nH]c3ccccc23)NC(=O)[C@H](Cc2c[nH]cn2)NC(=O)[C@H]([C@@H](C)O)NC(=O)[C@H]([C@@H](C)O)NC(=O)[C@H](C)NC(=O)CCNC1=O [C3, c(ATTHWGFTL-β-Ala)] (cyclo(ATTHWGFTL[βAla]))
MMP-2 [4]
  IC50: 83.9 µM
